Experimental data from PMC9078286 (RSC Advances, 2018).

Assay type: in vivo, Sprague-Dawley rats
Conditions: for T max / half-life: Normal rats, oral Gandi capsule 80 mg kg^-1, plasma, n = 6, mean ± SD; for concentration at 2 h / half-life: male, Sprague-Dawley, rat, plasma, po; for concentration at 2 h: 80 mg kg^-1 Gandi capsule; for half-life: 80 mg/kg, T 1/2 z
In short: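 Diabetes was induced by a single ip STZ dose of 45 mg kg−1 in citrate buffer (0.1 mol L−1, pH 4.5), with blood glucose >16.7 mmol L−1 after 1 week; rats were dosed on day 10. Rats were fasted 12 h, then given capsule contents in 0.3% CMC-Na orally; n = 6/group. Plasma was sampled 0–48 h, precipitated with IS in methanol and analysed by positive-ion LC-MS/MS; results are mean ± SD, compared by t-test.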

Row | T max [h] | concentration at 2 h [ng/mL] | half-life [h] | Time after oral administration in which the compound can be detected in plasma (oral Gandi capsule, rat plasma, quick elimination phase) [h] | SMILES
1 | 1.50 ± 1.40 | 723 | 9.45 ± 2.87 | – | O=C(O)[C@H]1O[C@@H](Oc2cc3oc(-c4ccccc4)cc(=O)c3c(O)c2O)[C@H](O)[C@@H](O)[C@@H]1O [Baicalin, baicalin]
2 | 1.25 ± 0.35 | 42.6 | 0.46 ± 0.38 | ≤ 2.5 | COC(=O)C1=CO[C@@H](O[C@@H]2O[C@H](CO)[C@@H](O)[C@H](O)[C@H]2O)[C@@H]2[C@@H](C)[C@@H](O)C[C@H]12 [Loganin, loganin]
3 | – | 54.9 | 1.52 ± 0.25 | – | COc1c(O)cc(O)c2c(=O)cc(-c3ccccc3)oc12 [Wogonin, wogonin]
